The values that follow come from ChEMBL document CHEMBL4334455, “Synthesis of Usnic Acid Derivatives and Evaluation of Their Antiproliferative Activity against Cancer Cells” (J Nat Prod, 2019).

In general, IC50 refers to the concentration at which inhibition is half-maximal.

Experiment [1] deals with HeLa. Kind of experiment: Cell cycle arrest in human HeLa cells assessed as reduction in cell population at S phase at 2.4 to 7.2 uM after 24 hrs by propidium iodide staining based flow cytometric analysis. It is filed as functional. For orientation: A flow cytometer gives signals particle by particle.
Experiment [2] concerns HeLa. Kind of experiment: Induction of cell cycle arrest in human HeLa cells assessed as accumulation of cells at G0/G1 phase 2.4 to 7.2 uM after 24 hrs by propidium iodide staining based flow cytometric analysis (reference value: 44%). The format is functional.
For experiment [3], the system named is HeLa. The experiment is described as follows: Cell cycle arrest in human HeLa cells assessed as reduction in cell population at G2/M phase at 2.4 to 7.2 uM after 24 hrs by propidium iodide staining based flow cytometric analysis. It is filed as functional.
Experiment [4] has as its system MCF7. Kind of experiment: Cytostatic activity against human MCF7 cells measured after 24 hrs by MTT assay. It is filed as functional, cell-based. In outline: (§1)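 Cells seeded at 4 × 10³/well for 24 h runs and for PC-3, or 2 × 10³/well for MCF-7 and HeLa 48 h runs, and attached overnight. Medium replaced with compound-containing medium for 24 or 48 h. MTT (4 mg mL⁻¹) added for the final 3 h, formazan dissolved in DMSO, absorbance read at 570 nm (reference 660 nm). IC₅₀ calculated from at least three independent experiments in duplicate, mean ± SE.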
In general terms: Tetrazolium assays rely on reduction of a dye to a coloured formazan, in cell work by metabolically active cells.

Experiment [5] concerns MCF7. Kind of experiment: Antiproliferative activity against human MCF7 cells assessed as reduction in cell viability after 24 hrs by MTT assay. It is filed as functional, cell-based. The note with it: for IC50: MCF7, 24 h. In outline:
as §1

Experiment [6] deals with HeLa. Kind of experiment: Antiproliferative activity against human HeLa cells assessed as reduction in cell viability after 48 hrs by MTT assay. The format is functional, cell-based. In outline: as §1
Experiment [7] concerns PC-3. The experiment is described as follows: Cytostatic activity against human PC3 cells measured after 24 hrs by MTT assay. The format is functional, cell-based. In outline:
as §1

Experiment [8] deals with HeLa. Kind of experiment: Cytostatic activity against human HeLa cells measured after 24 hrs by MTT assay. The format is functional, cell-based. In outline: as §1
Experiment [9] has as its system PC-3. The experiment is described as follows: Antiproliferative activity against human PC3 cells assessed as reduction in cell viability after 48 hrs by MTT assay. The note with it: PC-3, 48 h. The format is functional, cell-based. In outline:
as §1

The test system of experiment [10] is MCF7. Kind of experiment: Antiproliferative activity against human MCF7 cells assessed as reduction in cell viability after 48 hrs by MTT assay. The format is functional, cell-based. In outline:
as §1

Experiment [11] is described as follows: Cytotoxicity against human HDFa cells assessed as reduction in cell viability after 48 hrs by MTT assay. The format is cell-based. In outline:
as §1

Experiment [12] relates to PC-3. Kind of experiment: Antiproliferative activity against human PC3 cells assessed as reduction in cell viability after 24 hrs by MTT assay. The format is functional, cell-based. The conditions noted are these: PC-3, 24 h. In outline:
as §1

Experiment [13] is described as follows: Cytotoxicity against human HDFa cells assessed as reduction in cell viability after 24 hrs by MTT assay. It is filed as cell-based. In outline:
as §1

The test system of experiment [14] is HeLa. The experiment is described as follows: Antiproliferative activity against human HeLa cells assessed as reduction in cell viability after 24 hrs by MTT assay. It is filed as functional, cell-based. In outline:
as §1

The test system of experiment [15] is HeLa. Kind of experiment: Cell cycle arrest in human HeLa cells assessed as accumulation of cells at S phase at 8.7 uM after 24 hrs by propidium iodide staining based flow cytometric analysis. It is filed as functional.
In experiment [16] the test system is HeLa. Kind of experiment: Cell cycle arrest in human HeLa cells assessed as accumulation of cells at G2/M phase at 8.7 uM after 24 hrs by propidium iodide staining based flow cytometric analysis. The format is functional.
The subject of experiment [17] is MCF7. The experiment is described as follows: Induction of cell cycle arrest in human MCF7 cells assessed as accumulation of cells at S phase at 8.7 uM after 24 hrs by Propidium iodide staining based flow cytometric analysis (reference value: 23.75 +/- 1.87%). The format is functional.
Experiment [18] concerns MCF7. Kind of experiment: Induction of cell cycle arrest in human MCF7 cells assessed as accumulation of cells at G2/M phase at 8.7 uM after 24 hrs by Propidium iodide staining based flow cytometric analysis (reference value: 27 +/- 2.97%). The format is functional.
The subject of experiment [19] is MCF7. The experiment is described as follows: Induction of cell cycle arrest in human MCF7 cells assessed as accumulation of cells at G0/G1 phase at 8.7 uM after 24 hrs by Propidium iodide staining based flow cytometric analysis (reference value: 47.8 +/- 0.42%). It is filed as functional.
The test system of experiment [20] is MCF7. Kind of experiment: Induction of cell cycle arrest in human MCF7 cells assessed as accumulation of cells at G0/G1 phase at 2.9 uM after 24 hrs by Propidium iodide staining based flow cytometric analysis (reference value: 47.8 +/- 0.42%). It is filed as functional.
In experiment [21] the test system is MCF7. Kind of experiment: Induction of cell cycle arrest in human MCF7 cells assessed as accumulation of cells at G2/M phase at 2.9 uM after 24 hrs by Propidium iodide staining based flow cytometric analysis (reference value: 27 +/- 2.97%). The format is functional.
Experiment [22] concerns MCF7. The experiment is described as follows: Induction of cell cycle arrest in human MCF7 cells assessed as accumulation of cells at S phase at 2.9 uM after 24 hrs by Propidium iodide staining based flow cytometric analysis (reference value: 23.75 +/- 1.87%). The format is functional.
Experiment [23] concerns HeLa. The experiment is described as follows: Induction of cell cycle arrest in human HeLa cells assessed as accumulation of cells at G0/G1 phase after 24 hrs by propidium iodide staining based flow cytometric analysis. The format is functional.

The structures appear in SMILES notation. The source made the active and inactive calls. No cut-off for these calls is given here. Where only a bound is given, the exact number is not on record here.

For `CC(=O)c1c(O)c(C)c(O)c2c1OC1=Cc3c(c(C)nn3C)C(=O)[C@]12C`, the outcome in the experiment with HeLa [1] and with HeLa [3] was Active. Besides, the Activity with HeLa [2] is on record as 51 - 65%. The outcome with MCF7 [4], with PC-3 [7] and in the experiment on HeLa [8] was inactive. The IC50 in the experiment on MCF7 [5] was more than 10 µM; with HeLa [6] (Homo sapiens, HeLa, 48 h), 1.2 µM; in the experiment on PC-3 [9], more than 10 µM; in the experiment on MCF7 [10] (Homo sapiens, MCF7, 48 h) it was more than 10 µM; in experiment [11], more than 10 µM; in the experiment with PC-3 [12], more than 10 µM. Also, the IC50 in [13] is more than 10 µM; with HeLa [14] it was 2.7 µM.

Turning to `CC(=O)c1c(O)c(C)c(O)c2c1OC1=Cc3c(c(C)nn3-c3ccccc3)C(=O)[C@]12C`, the inhibition result in the experiment with MCF7 [5] and in the experiment on MCF7 [10] was “inactive” each time.

`CC(=O)c1c(O)c(C)c(O)c2c1OC1=Cc3c(c(C)nn3-c3ccc(F)cc3)C(=O)[C@]12C`: the inhibition entry in the experiment on MCF7 [5] and with MCF7 [10] was “inactive” each time.

In the case of `CC(=O)c1c(O)c(C)c(O)c2c1OC1=CC(=O)C(C(C)=O)C(=O)C12C` (stereo in doubt; (-)-1) [listing 1 of 2 here], the outcome with HeLa [15] and in the experiment on HeLa [16] was Active.

On to `CC(=O)c1c(O)c(C)c(O)c2c1OC1=CC(=O)C(C(C)=O)C(=O)C12C` (stereo in doubt; (-)-1) [listing 2 of 2 here], for which the Activity in the experiment on MCF7 [17] is reported as 20.6%; in the experiment with MCF7 [18], 24.95%; in the experiment with MCF7 [19], 52.35%; in the experiment on MCF7 [20] it was 46.95%; with MCF7 [21], 28.25%; in the experiment on MCF7 [22], 22.9%. Also, the concentration for half-maximal inhibition (IC50) in the experiment with MCF7 [5] was more than 10 µM; with HeLa [6] (Homo sapiens, HeLa, 48 h) it was more than 10 µM; in the experiment on PC-3 [9], more than 10 µM; in the experiment on MCF7 [10] (Homo sapiens, MCF7, 48 h), more than 10 µM; in experiment [11] it was more than 10 µM; with PC-3 [12], more than 10 µM. In addition, the half-maximal inhibitory concentration (IC50) (in experiment [13]; in the experiment on HeLa [14]) was more than 10 µM each time.

For `CC(=O)c1c(O)c(C)c(O)c2c1OC1=Cc3c(c(C)nn3-c3ccc(Cl)c(Cl)c3)C(=O)C12C` (racemic), the inhibition entry with MCF7 [5] and in the experiment on MCF7 [10] was “inactive” each time.

As for `CC(=O)c1c(O)c(C)c(O)c2c1OC1=Cc3c(c(C)nn3-c3ccccc3)C(=O)C12C` (racemic), the inhibition entry in the experiment on MCF7 [5] and in the experiment with MCF7 [10] was “inactive” throughout.

Turning to `CC(=O)c1c(O)c(C)c(O)c2c1OC1=Cc3c(c(C)nn3-c3ccc(C)cc3)C(=O)C12C` (racemic), the inhibition result in the experiment on MCF7 [5] and in the experiment with MCF7 [10] was “inactive” in each case.

Take `CC(=O)c1c(O)c(C)c(O)c2c1OC1=CC(=O)C(C(C)=O)C(=O)C12C` (stereo in doubt; (+)-1) [listing 1 of 2 here]: the outcome in the experiment on HeLa [15] and in the experiment with HeLa [16] was Active.

For `CC(=O)c1c(O)c(C)c(O)c2c1OC1=Cc3c(c(C)nn3-c3ccc(F)cc3)C(=O)C12C` (racemic), the inhibition result with MCF7 [5] and with MCF7 [10] was “inactive” each time.

Turning to `CC(=O)c1c(O)c(C)c(O)c2c1OC1=Cc3c(c(C)nn3C)C(=O)C12C` (racemic), the result in the experiment on HeLa [1] and with HeLa [3] was Active. In addition, the Activity with HeLa [2] was 51 - 65%; in the experiment with HeLa [23], “Dose-dependent effect”. For the same compound, the result with MCF7 [4], in the experiment with PC-3 [7] and in the experiment with HeLa [8] was inactive. Moreover, the IC50 with MCF7 [5] is more than 10 µM; in the experiment with HeLa [6] (Homo sapiens, HeLa, 48 h) it was 1.1 µM; in the experiment with PC-3 [9], more than 10 µM; with MCF7 [10] (Homo sapiens, MCF7, 48 h) it was more than 10 µM; in experiment [11] it was more than 10 µM; in the experiment on PC-3 [12], more than 10 µM. For the same compound, the IC50 in experiment [13] is more than 10 µM; in the experiment with HeLa [14] it was 2.7 µM.

For the compound `COc1ccc(-n2nc(C)c3c2C=C2Oc4c(C(C)=O)c(O)c(C)c(O)c4[C@]2(C)C3=O)cc1`, the inhibition entry in the experiment with MCF7 [5] and in the experiment with MCF7 [10] was “inactive” each time.

For the compound `CC(=O)c1c(O)c(C)c(O)c2c1OC1=Cc3c(c(C)nn3-c3ccc(Cl)c(Cl)c3)C(=O)[C@]12C`, the inhibition result with MCF7 [5] and in the experiment on MCF7 [10] was “inactive” each time.

Take `COc1ccc(-n2nc(C)c3c2C=C2Oc4c(C(C)=O)c(O)c(C)c(O)c4C2(C)C3=O)cc1` (racemic): the inhibition result in the experiment on MCF7 [5] and in the experiment on MCF7 [10] was “inactive” throughout.

As to `CC(=O)c1c(O)c(C)c(O)c2c1OC1=CC(=O)C(C(C)=O)C(=O)C12C` (stereo in doubt; (+)-1) [listing 2 of 2 here], the Activity in the experiment on MCF7 [17] stood at 22.4%; in the experiment with MCF7 [18] it was 24.8%; in the experiment with MCF7 [19], 50.6%; in the experiment with MCF7 [20], 46%; in the experiment on MCF7 [21] it was 28.8%; with MCF7 [22] it was 23%. The 50% inhibitory concentration (IC50) with HeLa [6] (hela) was 10 to 23.7 µM; with MCF7 [10] (mcf7) it was 10 to 75.7 µM.

Regarding `CC(=O)c1c(O)c(C)c(O)c2c1OC1=Cc3c(c(C)nn3-c3ccc(C)cc3)C(=O)[C@]12C`, the inhibition entry with MCF7 [5] and with MCF7 [10] was “inactive” in each case.
